Shown are actives, neighbours in structure and some others; about 1.8% of the full set was active somewhere.
UHRF1 MBD2 ctr – UHRF1 methylated DNA binding inhibitors, primary screen, counter-screen for MBD2 inhibitor project, biochemical, TR-FRET, human UHRF1, single concentration; AID 687016, 2013; inhibition, % at 4.4 µM; UHRF1 binding to methylated oligo; actives 0.75% (n = 370,000); in the data active means inhibition above about 21%;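 further: UHRF1 SRA domain binding a hemimethylated CpG hairpin DNA probe; 0% = median of test compound wells and 100% = reference inhibitor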
MBD2 inh – inhibitors of MBD2 binding to methylated DNA, primary screen, biochemical, TR-FRET, DNA-binding domain, human. Methyl-CpG-binding domain protein 2 (Homo sapiens), Q9UBB5. actives 0.31% (n = 370,000). inhibition, % at 4.4 µM. MBD2 binding to methylated oligonucleotide. AID 686964, 2013; in the data active means inhibition above about 13%
Casp6 inh – human caspase-6 inhibitors, primary screen, biochemical, VEID-R110 fluorescence, single point, set 2; purified caspase-6, Z-VEID-R110 cleavage fluorescence; inhibition, % at 12.5 µM; actives 0.53% (n = 350,000); AID 686996, 2013;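 active means mean inhibition across replicates at least about 35%, with every replicate also reaching that limit, limit read from the data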;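 further: 0% = median of neutral control wells and 100% = no fluorescence left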
Target sequence (P55212 24-179 limits assumed): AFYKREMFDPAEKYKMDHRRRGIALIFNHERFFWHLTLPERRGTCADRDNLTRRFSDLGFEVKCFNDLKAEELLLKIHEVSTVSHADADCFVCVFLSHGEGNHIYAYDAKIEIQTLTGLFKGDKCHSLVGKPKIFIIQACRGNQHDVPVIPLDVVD
Target sequence (P55212 194-293 limits assumed): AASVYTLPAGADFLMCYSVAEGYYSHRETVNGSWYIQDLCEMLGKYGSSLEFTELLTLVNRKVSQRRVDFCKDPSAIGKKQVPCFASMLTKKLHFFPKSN
TDP2 absorb – human TDP2 enzyme inhibitors, primary screen, biochemical, epi absorbance, recombinant enzyme. AID 720702, 2013. actives 0.34% (n = 370,000). inhibition, % at 12.8 µM. T5PNP hydrolysis, p-nitrophenol absorbance 415 nm;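 active means inhibition above the mean of all tested compounds plus 3 SD, set per campaign, cut at about 25% in these data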;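 further: 0% = DMSO with enzyme and 100% = buffer with substrate but no TDP2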
Target sequence (O95551 whole entry, looked up): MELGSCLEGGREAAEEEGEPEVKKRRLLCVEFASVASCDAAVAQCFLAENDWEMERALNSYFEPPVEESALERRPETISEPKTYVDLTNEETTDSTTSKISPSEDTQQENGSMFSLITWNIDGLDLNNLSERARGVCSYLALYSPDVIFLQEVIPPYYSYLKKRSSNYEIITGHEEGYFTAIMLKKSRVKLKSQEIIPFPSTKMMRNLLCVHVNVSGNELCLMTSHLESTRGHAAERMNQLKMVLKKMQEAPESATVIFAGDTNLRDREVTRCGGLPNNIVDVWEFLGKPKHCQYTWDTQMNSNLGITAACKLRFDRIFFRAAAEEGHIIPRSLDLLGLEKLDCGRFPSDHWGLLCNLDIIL
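Read-out basis: percent inhibition. System: recombinant human TDP2. Buffer or medium: Mg2+-containing Tris-HCl buffer, pH 7.5. Repeats: single replicate. Timing: reaction 2 h, 37 °C. Benchmarks: high control without enzyme, low control DMSO plus TDP2. Probe or stimulus: 5 mM T5PNP. Doses: 12.8 µM only. Measured by: epi absorbance of p-nitrophenol freed from T5PNP by hydrolysis.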
NSD2 inh – NSD2 histone methyltransferase inhibitors, primary screen, biochemical, AlphaScreen, single concentration, set 2 | Histone-lysine N-methyltransferase NSD2 (Homo sapiens), O96028 | NSD2 peptide methylation, 120 min | inhibition, % at 12.5 µM | actives 0.54% (n = 310,000) | AID 743445, 2014; in the data active means inhibition above about 50%
LEDGF integ inh – blockers of LEDGF/p75-dependent integrase strand transfer – biochemical, TR-FRET, high throughput, primary screen; actives 0.64% (n = 370,000); AID 743269, 2014; inhibition, % at 3.7 µM; TR-FRET IN-LEDGF/p75 DNA integration, Eu/Cy5;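 active means inhibition above the screen-wide mean plus 3 SD, cut at about 13% in these data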;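 further: signal is the Cy5 over europium emission ratio at 671 and 618 nm; 0% = plate median of compound wells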
IN multimer act – HIV-1 IN multimer formation enhancers, counter-screen for LEDGF/p75 integration inhibitor project, biochemical, TR-FRET; shares compounds with LEDGF integ inh; actives 17% (n = 2,000); activation, % at 7.7 µM; AID 1053131, 2014; TR-FRET HIV-1 integrase multimerization; in the data active means activation above about 8.9%
TR-FRET interf – TR-FRET optical interference artefacts, confirmation, artefact control for LEDGF/p75-dependent integration inhibitor project, biochemical, HIV-1 IN multimerization; 2,000 tested, under 10 active; TR-FRET optical interference counterscreen; shares compounds with LEDGF integ inh; AID 1053135, 2014; inhibition, % at 7.7 µM;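 active means inhibition above the mean over all tested compounds plus 3 SD, which no compound reached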;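 further: 0% = integrase with antibodies and DMSO and 100% = antibodies without integrase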
IN-LEDGF confirm – inhibitors of HIV-1 IN-LEDGF/p75 DNA integration, confirmation, biochemical, TR-FRET; inhibition, % at 3.7 µM; TR-FRET LEDGF/p75-dependent HIV-1 integration; shares compounds with LEDGF integ inh; actives 36% (n = 2,000); in the data active means inhibition above about 14%
Alpha artifact – AlphaScreen signal interference with preloaded methylated product, dose response, artefact control for NSD2 inhibitor project, biochemical, cherry-picked samples. shares compounds with NSD2 inh. AlphaScreen artifact counterscreen, preloaded methylated H4 peptide. AC35, µM (series often up to 10 µM), without a hit: at the top dose activity change, negative = signal loss. actives 9.4% (n = 1,500); call rule not given here
* marks the source's active call; other numbers are inactive results; · = no result shown.

SMILES | UHRF1 MBD2 ctr | MBD2 inh | Casp6 inh | TDP2 absorb | NSD2 inh | LEDGF integ inh | Alpha artifact | others
C/C=C/c1ccc2c(c1)O[C@H](CN(C)C(=O)Nc1cc(F)ccc1F)[C@H](C)CN([C@H](C)CO)S2(=O)=O | · | · | -3 | · | · | · | ·
O=S(=O)(c1ccc(Br)cc1)n1c(Cc2ccccc2)nc2ccccc21 | -2 | -2 | -1 | -1 | -5 | 1 | ·
CC(C)(C)OC(=O)N1Cc2ccccc2C[C@H]1C(=O)NCC(=O)NC1CCCC1 | 3 | -3 | 0 | -6 | · | -8 | ·
CO[C@H]1CN(C)C(=O)c2ccc(NS(C)(=O)=O)cc2OC[C@H](C)N(Cc2cncnc2)C[C@@H]1C | · | · | 2 | · | · | · | ·
CCOC(=O)c1ccc(CC(=O)c2ccc(O)c(O)c2O)o1 | 24* | 4 | 16 | -6 | 91* | 74* | -8% | IN multimer act=5;TR-FRET interf=-25;IN-LEDGF confirm=58*
Nn1c(SCC(=O)N2CCCCCC2)nnc1-c1ccncc1 | 2 | -1 | -4 | 5 | 0 | 26* | · | IN multimer act=1;TR-FRET interf=-3;IN-LEDGF confirm=1
O=C1C2C3C=CC(C3)C2C(=O)N1c1ccccc1OS(=O)(=O)c1ccccc1 (stereo not drawn) | 14 | 2 | · | 3 | -2 | 21* | · | IN multimer act=0;TR-FRET interf=1;IN-LEDGF confirm=-3
CO/N=C/C(=N\Nc1ccccc1)C(=O)c1ccccc1 | -3 | -3 | -3 | 4 | 6 | -1 | ·
COc1cc(CNc2ncnc3c2ncn3[C@H]2CN(Cc3cccc(C(F)(F)F)c3)C[C@@H](COC(C)=O)O2)cc(OC)c1OC | 0 | -4 | 1 | 2 | -13 | 38* | · | IN multimer act=1;TR-FRET interf=-7;IN-LEDGF confirm=-8
CC(C)C#Cc1cnc2c(c1)C(=O)N([C@@H](C)CO)C[C@H](C)[C@@H](CN(C)C(=O)Nc1ccccc1)O2 | · | · | 0 | · | · | · | ·
CCOC(=O)C1=C(C)N(C)C(=S)NC1c1cccc(Cl)c1Cl (stereo not drawn) | 1 | -3 | 1 | 0 | -3 | -3 | ·
Cc1ccc2nc(-c3ccc(Cl)cc3)c(Cc3ccsc3)n2c1 | 15 | -2 | 0 | 2 | · | -1 | ·
O=C(c1cnccn1)N1CC(=O)N2[C@@H](CO)[C@@H](c3ccc(C#CC4CCCCC4)cc3)[C@@H]2C1 | · | · | 6 | · | · | · | ·
Cc1ccc(NC(=O)Nc2cccs2)c(Cl)c1 | 4 | 2 | · | -21 | 8 | -3 | ·
Cc1noc(C)c1NC(=O)N(C)C[C@H]1Oc2c(NS(=O)(=O)c3ccc(Cl)cc3)cccc2C(=O)N([C@H](C)CO)C[C@H]1C | · | · | -3 | · | · | · | ·
CNCc1ccccc1Sc1ccc(O)c(O)c1 | 17 | 12 | 7 | -1 | 64* | 14* | -8% | IN multimer act=3;TR-FRET interf=-13;IN-LEDGF confirm=10
CCC(C)NC(=O)CSc1nc2ccccc2c(=O)n1CCCC(=O)NCC1CCCO1 (stereo not drawn) | 0 | -1 | 5 | 8 | -1 | 0 | ·
CCOC(=O)CCCCC(=O)c1[nH]c(=O)[nH]c1CSc1nc(C)cc(=O)[nH]1 | 0 | 5 | -3 | -11 | 106* | 35* | -9% | IN multimer act=4;TR-FRET interf=-16;IN-LEDGF confirm=49*
CC(=O)Nc1ccc(N(C(=O)CNC(=O)c2ccco2)C(C(=O)NCC2CCCO2)c2ccccc2)cc1 (stereo not drawn) | -1 | 4 | 0 | 0 | 51* | -3 | 1%
C[C@@H]1CCCCO[C@@H](CN(C)C(=O)Cc2ccccc2)[C@H](C)CN([C@@H](C)CO)C(=O)c2cc(NC(=O)Nc3cccc4ccccc34)ccc2O1 | · | · | 1 | · | · | · | ·
CCN(CC)CCCNc1ncnc2scc(-c3ccc(F)cc3)c12 | 0 | -2 | -2 | 5 | 63* | 4 | -3%
CCCNC(=O)[C@H]1[C@H](CO)[C@H]2Cn3c(ccc(-c4cccnc4)c3=O)[C@H]2N1Cc1cocn1 | · | · | 0 | · | · | · | ·
Cc1ccc(S(=O)(=O)/N=C2/NC(=O)/C(=C/c3ccc(Br)o3)S2)cc1 | 81* | 25* | · | 1 | 70* | 38* | -2% | IN multimer act=1;TR-FRET interf=-5;IN-LEDGF confirm=11
COC(=O)c1c(SCC(=O)Nc2ccc(C)c(C)c2)nc(=O)[nH]c1C | 0 | 3 | -1 | -8 | 116* | 0 | -3%
COc1cccc(=O)c2c(C)n(-c3ccc(C(=O)O)cc3)c(C)c12 | 16 | 3 | 26 | 19 | 79* | 17* | -8% | IN multimer act=4;TR-FRET interf=-14;IN-LEDGF confirm=23*
SMILES | UHRF1 MBD2 ctr | MBD2 inh | Casp6 inh | TDP2 absorb | NSD2 inh | LEDGF integ inh | Alpha artifact | others
COc1ccc(NC2CCCN(C(=O)c3ccccc3N3CCOCC3)C2)cc1OC (stereo not drawn) | 0 | -1 | 4 | 2 | 72* | 1 | 1%
O=C(N/N=C/c1cccnc1)c1cc(O)c(O)c(O)c1 | 15 | 1 | 41* | 15 | 4 | 38* | · | IN multimer act=35*;TR-FRET interf=-125;IN-LEDGF confirm=20*
COc1ccccc1NC(=S)NCc1cccnc1 | 1 | -1 | -1 | -6 | · | 0 | ·
CC(=O)Oc1cccc2c1C(=O)C1CC=CC(OC(C)=O)C1C2=O (stereo not drawn) | -11 | -9 | 7 | 18 | 69* | 0 | 8µM*
Oc1cccc(/C=N/NC(=S)Nc2cccnc2)c1O | -8 | 5 | · | 2 | 79* | 33* | -6% | IN multimer act=21*;TR-FRET interf=-106;IN-LEDGF confirm=30*
Oc1ccc(/C=N/N2CCOCC2)c(O)c1O | 7 | -3 | 7 | 0 | 87* | 52* | -2% | IN multimer act=9;TR-FRET interf=-43;IN-LEDGF confirm=18*
O=C(NCc1ccco1)c1ccc(S(=O)(=O)N2CCCCC2)cc1 | 0 | -2 | -4 | 5 | 1 | -3 | ·
C=CCn1c(SCC(=O)c2ccc(O)c(O)c2)nnc1-c1cccnc1 | 25* | 6 | 61* | -7 | 72* | 16* | -7% | IN multimer act=45*;TR-FRET interf=-161;IN-LEDGF confirm=60*

Screening data (PubChem BioAssay)
